Values joined by “and” are separate entries in the source; they are usually repeats but may differ in a detail not shown here. Equal entries are not always repeated.
Tests used:
[1] = system: Rattus norvegicus; experiment: Inhibitory activity against AII-Induced Pressor response at 1 mg/kg at 1 hr; format: functional
Procedure, shortened: (§1)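 Male Wistar-Imamichi rats (300–400 g) cannulated under pentobarbital (50 mg/kg ip), fasted 24 h, tested conscious the next day. AII 50 ng/kg iv was repeated until constant, then compound in 50% aqueous DMF given orally. AII was repeated over 8 h, and mean blood pressure response inhibition (%) was recorded at 1, 3, 6 h. n = 3–5.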

[2] = system: Rattus norvegicus; experiment: Inhibitory activity against AII-Induced Pressor response at 3 mg/Kg at 1 hr; format: functional; procedure, shortened: as §1
[3] = system: Rattus norvegicus; experiment: Inhibitory activity against AII-Induced Pressor response at 1 mg/kg at 3 hour; format: functional; settings: 1 mg/kg; procedure, shortened: as §1
[4] = system: Rattus norvegicus; experiment: Inhibitory activity against AII-Induced Pressor response at 1 mg/kg at 6 hour; format: functional; procedure, shortened: as §1
[5] = system: Rattus norvegicus; experiment: Inhibitory activity against AII-Induced Pressor response at 0.3 mg/Kg at 3 hr; format: functional; procedure, shortened: as §1
[6] = system: Rattus norvegicus; experiment: Inhibitory activity against AII-Induced Pressor response at 0.3 mg/Kg at 1 hr; format: functional; procedure, shortened: as §1
[7] = system: Rattus norvegicus; experiment: Inhibitory activity against AII-Induced Pressor response at 0.3 mg/Kg at 3 hour; format: functional; procedure, shortened: as §1
[8] = system: Rattus norvegicus; experiment: Inhibitory activity against AII-Induced Pressor response at 1 mg/Kg at 1 hr; format: functional; procedure, shortened: as §1
[9] = biological target: Angiotensin II receptor (Rattus norvegicus) (UniProt P29089+P25095+P35351); experiment: In vivo inhibitory activity against angiotensin II induced pressor response in anesthetized normotensive rats; format: functional, organism-based
Procedure, shortened: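 Male Wistar-Imamichi rats (300–400 g) under inactin (100 mg/kg ip), with femoral arterial and venous cannulae. AII 50 ng/kg iv every 10 min until responses were constant. Compound in DMSO was then given iv and AII re-injected 2 min later.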

[10] = system: Rattus norvegicus; experiment: Inhibitory activity against AII-Induced Pressor response at 0.3 mg/Kg at 6 hour; format: functional; procedure, shortened: as §1
[11] = system: Rattus norvegicus; experiment: Inhibitory activity against AII-Induced Pressor response at 1 mg/Kg at 3 hour; format: functional; procedure, shortened: as §1
[12] = system: Rattus norvegicus; experiment: Inhibitory activity against AII-Induced Pressor response at 1 mg/Kg at 6 hour; format: functional; procedure, shortened: as §1
[13] = biological target: T1, Type-1 angiotensin II receptor (Bos taurus, UniProt P25104); experiment: In vitro for inhibition of [125I]-angiotensin II (0.1 nM) binding to angiotensin II receptor type 1 in membrane fractions of bovine adrenal cortex; format: tissue-based
T1 sequence (P25104 whole entry): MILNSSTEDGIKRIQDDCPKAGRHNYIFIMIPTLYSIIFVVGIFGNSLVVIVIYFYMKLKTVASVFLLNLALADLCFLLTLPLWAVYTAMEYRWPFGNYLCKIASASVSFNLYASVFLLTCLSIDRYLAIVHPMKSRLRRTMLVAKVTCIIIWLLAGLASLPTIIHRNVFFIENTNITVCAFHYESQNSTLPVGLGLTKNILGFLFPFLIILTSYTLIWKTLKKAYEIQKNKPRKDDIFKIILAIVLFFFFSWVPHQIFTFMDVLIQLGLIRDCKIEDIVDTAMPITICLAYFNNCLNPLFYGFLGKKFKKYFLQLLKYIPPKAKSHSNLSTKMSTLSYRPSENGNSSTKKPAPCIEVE

[14] = system: Rattus norvegicus; experiment: Inhibitory activity against AII-Induced Pressor response at 0.03 mg/Kg at 6 hour; format: functional; procedure, shortened: as §1
[15] = system: Rattus norvegicus; experiment: Inhibitory activity against AII-Induced Pressor response at 0.03 mg/Kg at 3 hour; format: functional; procedure, shortened: as §1
[16] = system: Rattus norvegicus; experiment: Inhibitory activity against AII-Induced Pressor response at 0.1 mg/Kg at 3 hour; format: functional; procedure, shortened: as §1
[17] = system: Rattus norvegicus; experiment: Inhibitory activity against AII-Induced Pressor response at 0.03 mg/Kg at 1 hr; format: functional; procedure, shortened: as §1
[18] = system: Rattus norvegicus; experiment: Inhibitory activity against AII-Induced Pressor response at 0.1 mg/Kg at 1 hr; format: functional; procedure, shortened: as §1
[19] = system: Rattus norvegicus; experiment: Inhibitory activity against AII-Induced Pressor response at 0.1 mg/Kg at 6 hour; format: functional; procedure, shortened: as §1

Q: What does the source list for `CCCc1nc(C(C)(C)O)c(C(=O)OCOC(=O)C(C)(C)C)n1Cc1ccc(-c2ccccc2C(=O)O)cc1`?
A: inhibition in vivo at 1 mg/kg [1]: 52%; inhibition in vivo at 3 mg/kg [2]: 85%; Inhibition [3]: 61% and 85%; inhibition in vivo at 1 mg/kg ([4]; Rattus norvegicus, 6 h, dose 1 mg/kg): 75%; Inhibition ([4]; dose 3 mg/kg, in the assay text read “3 mg/kg” for “1 mg/kg”): 87%; inhibition in vivo at 0.3 mg/kg [5]: 32%; inhibition in vivo at 0.3 mg/kg [6]: 43%

Q: With `CCCc1nc(C(C)(C)O)c(C(=O)O)n1Cc1ccc(-c2ccccc2-c2nnn[nH]2)cc1` [OLMESARTAN] as the compound, how does the inhibition in vivo at 0.3 mg/kg [7] read?
A: The inhibition in vivo at 0.3 mg/kg was 77%.

Q: And the inhibition in vivo at 1 mg/kg [8]?
A: Its inhibition in vivo at 1 mg/kg is 98%.

Q: What about the ID50 [9] of the same compound?
A: Its ID50 is 7.9 µg/kg.

Q: What about the inhibition in vivo at 0.3 mg/kg [10] of the same compound?
A: The inhibition in vivo at 0.3 mg/kg was 78%.

Q: What about the inhibition in vivo at 1 mg/kg [11] of the same compound?
A: Its inhibition in vivo at 1 mg/kg is 98%.

Q: And the inhibition in vivo at 1 mg/kg [12]?
A: Its inhibition in vivo at 1 mg/kg is 93%.

Q: And the IC50 [13]?
A: The IC50 was 8.1 nM.

Q: What about the inhibition in vivo at 0.3 mg/kg [6] of the same compound?
A: Its inhibition in vivo at 0.3 mg/kg is 83%.

Q: For `CCCc1nc(C(C)(C)O)c(C(=O)OCOC(=O)C(C)(C)C)n1Cc1ccc(-c2ccccc2-c2nn[nH]n2)cc1`, which inhibition in vivo at 0.03 mg/kg [14] is on record?
A: Its inhibition in vivo at 0.03 mg/kg is 43%.

Q: What about the inhibition in vivo at 0.3 mg/kg [7] of the same compound?
A: Its inhibition in vivo at 0.3 mg/kg is 85%.

Q: What about the inhibition in vivo at 0.03 mg/kg [15] of the same compound?
A: The inhibition in vivo at 0.03 mg/kg was 41%.

Q: And the inhibition in vivo at 0.1 mg/kg [16]?
A: The inhibition in vivo at 0.1 mg/kg was 84%.

Q: And the inhibition in vivo at 0.03 mg/kg [17]?
A: The inhibition in vivo at 0.03 mg/kg was 29%.

Q: And the inhibition in vivo at 0.3 mg/kg [10]?
A: Its inhibition in vivo at 0.3 mg/kg is 90%.

Q: And the inhibition in vivo at 0.1 mg/kg [18]?
A: The inhibition in vivo at 0.1 mg/kg was 75%.

Q: What about the inhibition in vivo at 0.1 mg/kg [19] of the same compound?
A: The inhibition in vivo at 0.1 mg/kg was 70%.

Q: What about the inhibition in vivo at 0.3 mg/kg [6] of the same compound?
A: Its inhibition in vivo at 0.3 mg/kg is 76%.

From ChEMBL document CHEMBL1129298, “Nonpeptide angiotensin II receptor antagonists: synthesis, biological activities, and structure-activity relationships of imidazole-5-carboxylic acids bearing alkyl, alkenyl, and hydroxyalkyl substituents at the 4-position and their related compounds” (J Med Chem, 1996)
